Blank lines part the entries; values can stand above or below the compound they belong to. The source made the active and inactive calls. No cut-off for these calls is given here.
Experiments:
Histone deacetylase 1 = Histone deacetylase 1 (Homo sapiens, UniProt Q13547); assay: Inhibition of HDAC1 (unknown origin) using Fluor de Lys substrate by fluorescence assay relative to control
HL-60 = assay: Antiproliferative activity against human HL60 assessed as reduction in cell viability measured after 72 hrs using alamar blue based fluorescence method; type: functional; details: HL-60, 72 h
Method in brief: (§1)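 Leukemia lines grown in IMDM with penicillin/streptomycin, HL-60 with 20% FBS and K562 with 10% FBS, at 37 °C, 5% CO2. Cells in 96-well plates exposed to drug for 72 h. Alamar blue (1 mM solution) added for 5–6 h, fluorescence read at 530/590 nm.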

K562 = assay: Antiproliferative activity against human K562 assessed as reduction in cell viability measured after 72 hrs using alamar blue based fluorescence method; type: functional; details: K562, 72 h; method in brief: as §1
HCT-116 = assay: Antiproliferative activity against human HCT116 assessed as reduction in cell viability measured after 72 hrs using alamar blue based fluorescence method; type: functional; details: HCT-116, 72 h
Method in brief: (§2)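 HCT116 and MCF-7 grown in McCoy's 5A with 10% FBS and penicillin/streptomycin at 37 °C, 5% CO2. Cells plated in 96-well format and exposed to drug for 72 h. Alamar blue (1 mM solution) added, incubated 5–6 h, fluorescence read at 530/590 nm.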

MCF7 = assay: Antiproliferative activity against human MCF7 assessed as reduction in cell viability measured after 72 hrs using alamar blue based fluorescence method; type: functional; details: MCF7, 72 h; method in brief: as §2
[1] = biological target: Histone deacetylase 4 (Homo sapiens) (UniProt P56524); assay: Inhibition of HDAC4 (unknown origin) using Fluor de Lys substrate by fluorescence assay relative to control
Chain of Histone deacetylase 4 (Homo sapiens) (P56524 whole entry, canonical isoform): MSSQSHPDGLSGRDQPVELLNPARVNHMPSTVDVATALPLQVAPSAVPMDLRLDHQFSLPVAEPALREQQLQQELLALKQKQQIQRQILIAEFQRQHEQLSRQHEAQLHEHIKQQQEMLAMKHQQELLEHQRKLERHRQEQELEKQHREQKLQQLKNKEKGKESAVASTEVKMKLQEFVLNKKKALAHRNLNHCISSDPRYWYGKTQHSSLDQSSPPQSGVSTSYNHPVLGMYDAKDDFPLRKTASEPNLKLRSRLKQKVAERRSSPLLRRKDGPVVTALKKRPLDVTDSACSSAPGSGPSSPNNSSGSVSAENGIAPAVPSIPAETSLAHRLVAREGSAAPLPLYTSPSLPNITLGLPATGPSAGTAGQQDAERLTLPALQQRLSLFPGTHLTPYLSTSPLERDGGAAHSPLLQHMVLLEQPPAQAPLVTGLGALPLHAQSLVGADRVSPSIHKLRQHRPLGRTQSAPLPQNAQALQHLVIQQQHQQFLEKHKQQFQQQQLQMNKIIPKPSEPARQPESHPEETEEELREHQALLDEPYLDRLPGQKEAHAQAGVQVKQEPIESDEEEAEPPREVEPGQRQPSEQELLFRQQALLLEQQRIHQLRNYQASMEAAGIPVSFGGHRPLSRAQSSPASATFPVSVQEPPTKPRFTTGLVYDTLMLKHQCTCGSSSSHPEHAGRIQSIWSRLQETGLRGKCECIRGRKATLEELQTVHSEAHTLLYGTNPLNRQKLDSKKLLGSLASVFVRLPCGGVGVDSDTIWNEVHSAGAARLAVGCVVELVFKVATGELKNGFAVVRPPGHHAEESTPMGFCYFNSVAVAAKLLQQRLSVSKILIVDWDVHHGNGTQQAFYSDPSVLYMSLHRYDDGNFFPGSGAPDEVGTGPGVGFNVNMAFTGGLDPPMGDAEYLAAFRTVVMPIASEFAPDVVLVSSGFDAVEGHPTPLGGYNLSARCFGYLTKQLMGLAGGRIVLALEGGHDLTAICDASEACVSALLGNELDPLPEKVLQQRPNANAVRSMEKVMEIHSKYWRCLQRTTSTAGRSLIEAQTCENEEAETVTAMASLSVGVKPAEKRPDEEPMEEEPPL
Method in brief: (§3)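 Recombinant HDAC isoform assays run by a contract lab. Compounds in DMSO, 10-dose IC50 mode, 3-fold serial dilution from 50 μM. Duplicate runs; IC50 from curve fitting.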

[2] = biological target: Histone deacetylase 5 (Homo sapiens) (UniProt Q9UQL6); assay: Inhibition of HDAC5 (unknown origin) using Fluor de Lys substrate by fluorescence assay relative to control; method in brief: as §3
Chain of Histone deacetylase 5 (Homo sapiens) (Q9UQL6 whole entry): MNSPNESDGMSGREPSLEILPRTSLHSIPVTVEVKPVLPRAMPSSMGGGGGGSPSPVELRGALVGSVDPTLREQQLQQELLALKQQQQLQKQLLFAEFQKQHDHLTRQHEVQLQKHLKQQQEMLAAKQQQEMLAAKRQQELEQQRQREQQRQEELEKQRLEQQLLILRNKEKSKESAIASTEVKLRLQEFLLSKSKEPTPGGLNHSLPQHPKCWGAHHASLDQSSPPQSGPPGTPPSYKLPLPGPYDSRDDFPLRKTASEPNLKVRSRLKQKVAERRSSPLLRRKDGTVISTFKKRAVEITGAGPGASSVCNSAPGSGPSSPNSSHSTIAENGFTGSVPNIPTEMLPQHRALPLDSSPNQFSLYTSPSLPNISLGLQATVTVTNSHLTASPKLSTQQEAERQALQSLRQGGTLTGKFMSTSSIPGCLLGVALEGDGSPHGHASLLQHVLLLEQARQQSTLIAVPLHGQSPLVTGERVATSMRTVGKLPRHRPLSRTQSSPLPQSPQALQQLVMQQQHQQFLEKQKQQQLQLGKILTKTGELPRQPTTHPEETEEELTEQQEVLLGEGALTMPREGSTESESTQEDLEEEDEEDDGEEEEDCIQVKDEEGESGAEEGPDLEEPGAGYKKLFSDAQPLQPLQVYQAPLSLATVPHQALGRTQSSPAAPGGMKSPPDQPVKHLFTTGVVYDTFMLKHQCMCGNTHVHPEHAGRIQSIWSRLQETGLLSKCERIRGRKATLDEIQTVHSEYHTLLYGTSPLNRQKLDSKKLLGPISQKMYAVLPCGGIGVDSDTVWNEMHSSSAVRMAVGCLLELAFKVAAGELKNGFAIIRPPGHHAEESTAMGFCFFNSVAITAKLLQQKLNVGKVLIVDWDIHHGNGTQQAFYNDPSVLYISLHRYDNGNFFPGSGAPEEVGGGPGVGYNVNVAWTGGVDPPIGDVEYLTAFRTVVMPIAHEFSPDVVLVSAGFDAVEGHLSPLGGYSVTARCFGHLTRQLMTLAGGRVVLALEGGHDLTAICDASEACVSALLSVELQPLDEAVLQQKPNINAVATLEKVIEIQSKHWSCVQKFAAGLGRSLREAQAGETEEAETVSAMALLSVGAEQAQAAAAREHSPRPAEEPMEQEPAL

[3] = biological target: Histone deacetylase 7 (Homo sapiens) (UniProt Q8WUI4); assay: Inhibition of HDAC7 (unknown origin) using Fluor de Lys substrate by fluorescence assay relative to control; method in brief: as §3
[4] = biological target: Histone deacetylase 9 (Homo sapiens) (UniProt Q9UKV0); assay: Inhibition of HDAC9 (unknown origin) using Fluor de Lys substrate by fluorescence assay relative to control; method in brief: as §3
[5] = biological target: Protein deacetylase HDAC6 (Homo sapiens) (UniProt Q9UBN7); assay: Inhibition of HDAC6 (unknown origin) using Fluor de Lys substrate by fluorescence assay relative to control; method in brief: as §3
Chain of Protein deacetylase HDAC6 (Homo sapiens) (Q9UBN7 whole entry): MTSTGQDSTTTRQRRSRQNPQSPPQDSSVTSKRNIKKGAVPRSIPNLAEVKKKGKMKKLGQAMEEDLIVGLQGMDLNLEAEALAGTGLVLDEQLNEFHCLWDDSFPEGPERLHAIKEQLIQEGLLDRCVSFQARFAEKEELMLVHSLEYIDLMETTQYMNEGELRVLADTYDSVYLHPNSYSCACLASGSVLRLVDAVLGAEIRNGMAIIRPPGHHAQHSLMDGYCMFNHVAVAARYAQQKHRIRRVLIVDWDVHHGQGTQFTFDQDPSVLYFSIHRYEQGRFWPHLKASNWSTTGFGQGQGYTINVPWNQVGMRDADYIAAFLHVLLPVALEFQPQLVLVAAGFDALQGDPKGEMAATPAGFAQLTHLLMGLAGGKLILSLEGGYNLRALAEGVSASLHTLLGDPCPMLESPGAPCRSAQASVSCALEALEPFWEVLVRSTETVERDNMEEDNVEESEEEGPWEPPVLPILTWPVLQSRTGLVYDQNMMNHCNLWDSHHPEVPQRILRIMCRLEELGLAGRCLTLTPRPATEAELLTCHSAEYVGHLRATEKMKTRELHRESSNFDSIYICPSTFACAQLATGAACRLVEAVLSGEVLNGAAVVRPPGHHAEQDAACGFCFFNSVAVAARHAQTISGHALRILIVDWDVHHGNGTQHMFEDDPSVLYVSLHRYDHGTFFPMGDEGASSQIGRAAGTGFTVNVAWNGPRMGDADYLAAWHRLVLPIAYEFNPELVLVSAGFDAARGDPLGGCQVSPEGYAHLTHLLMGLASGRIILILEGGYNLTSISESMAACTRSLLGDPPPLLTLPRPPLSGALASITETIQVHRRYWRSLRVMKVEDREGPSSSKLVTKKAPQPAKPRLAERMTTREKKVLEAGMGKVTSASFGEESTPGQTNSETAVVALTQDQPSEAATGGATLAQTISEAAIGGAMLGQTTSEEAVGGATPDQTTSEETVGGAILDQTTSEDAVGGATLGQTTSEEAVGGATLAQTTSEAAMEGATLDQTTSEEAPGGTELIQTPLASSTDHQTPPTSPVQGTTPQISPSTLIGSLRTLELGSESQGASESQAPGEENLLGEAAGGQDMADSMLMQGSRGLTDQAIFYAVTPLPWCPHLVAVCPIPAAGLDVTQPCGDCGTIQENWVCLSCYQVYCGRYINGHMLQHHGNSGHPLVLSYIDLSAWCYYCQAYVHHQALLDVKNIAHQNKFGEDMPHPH

[6] = biological target: Polyamine deacetylase HDAC10 (Homo sapiens, UniProt Q969S8); assay: Inhibition of HDAC10 (unknown origin) using Fluor de Lys substrate by fluorescence assay relative to control; method in brief: as §3
Chain of Polyamine deacetylase HDAC10 (Q969S8 whole entry): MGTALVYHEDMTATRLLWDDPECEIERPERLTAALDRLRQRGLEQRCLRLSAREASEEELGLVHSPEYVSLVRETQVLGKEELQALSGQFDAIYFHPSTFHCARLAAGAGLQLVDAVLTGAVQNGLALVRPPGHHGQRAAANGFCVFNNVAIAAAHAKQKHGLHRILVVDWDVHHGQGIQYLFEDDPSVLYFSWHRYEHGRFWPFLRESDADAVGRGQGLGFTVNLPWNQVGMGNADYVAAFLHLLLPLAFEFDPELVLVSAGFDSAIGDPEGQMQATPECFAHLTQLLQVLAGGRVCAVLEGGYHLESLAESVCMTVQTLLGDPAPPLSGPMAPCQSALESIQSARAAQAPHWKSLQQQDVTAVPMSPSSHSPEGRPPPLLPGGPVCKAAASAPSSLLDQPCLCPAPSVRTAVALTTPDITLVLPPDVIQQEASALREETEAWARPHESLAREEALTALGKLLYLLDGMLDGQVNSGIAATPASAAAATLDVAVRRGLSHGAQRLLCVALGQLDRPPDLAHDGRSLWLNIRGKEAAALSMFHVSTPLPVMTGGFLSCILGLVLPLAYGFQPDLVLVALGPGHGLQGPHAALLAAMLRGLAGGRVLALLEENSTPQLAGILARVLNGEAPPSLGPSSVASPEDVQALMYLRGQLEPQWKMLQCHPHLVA

Histone deacetylase 11 = Histone deacetylase 11 (Homo sapiens, UniProt Q96DB2); assay: Inhibition of HDAC11 (unknown origin) using Fluor de Lys substrate by fluorescence assay relative to control; method in brief: as §3
Chain of Histone deacetylase 11 (Q96DB2 whole entry): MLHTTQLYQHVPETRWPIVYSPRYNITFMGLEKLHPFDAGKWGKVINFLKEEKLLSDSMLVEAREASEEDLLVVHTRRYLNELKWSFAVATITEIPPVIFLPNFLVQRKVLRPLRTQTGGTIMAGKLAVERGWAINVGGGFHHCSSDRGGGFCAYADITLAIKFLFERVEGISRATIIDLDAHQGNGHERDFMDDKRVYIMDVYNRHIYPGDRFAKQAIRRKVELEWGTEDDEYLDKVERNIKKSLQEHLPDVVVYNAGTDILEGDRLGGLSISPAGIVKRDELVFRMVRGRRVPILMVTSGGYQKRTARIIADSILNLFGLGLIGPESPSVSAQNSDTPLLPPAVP

[7] = Metabolic stability in human liver microsomes assessed as internal clearance at 1 uM preincubated for 10 mins followed by NADPH addition measured upto 60 mins by LC-MS/MS analysis; type: ADME, Microsome; details: read-out: CLH
Method in brief: (§4)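 Liver microsomes from male SD rat, dog or human at 0.5 mg/mL in 100 mM potassium phosphate pH 7.4 with 1 μM compound. Prewarmed 37 °C 10 min, started with 1 mM NADPH. Stopped at 0, 5, 10, 20, 40, 60 min with cold methanol containing glibenclamide internal standard; supernatant by LC–MS/MS; T1/2 and CLint derived.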

[8] = Metabolic stability in human liver microsomes assessed as half life at 1 uM preincubated for 10 mins followed by NADPH addition measured upto 60 mins by LC-MS/MS analysis; type: ADME, Microsome; method in brief: as §4
[9] = Metabolic stability in dog liver microsomes assessed as half life at 1 uM preincubated for 10 mins followed by NADPH addition measured upto 60 mins by LC-MS/MS analysis; type: ADME, Canis lupus familiaris, Microsome; method in brief: as §4
[10] = Metabolic stability in dog liver microsomes assessed as internal clearance at 1 uM preincubated for 10 mins followed by NADPH addition measured upto 60 mins by LC-MS/MS analysis; type: ADME, Canis lupus familiaris, Microsome; details: read-out: CLH; method in brief: as §4
[11] = Metabolic stability in rat liver microsomes assessed as half life at 1 uM preincubated for 10 mins followed by NADPH addition measured upto 60 mins by LC-MS/MS analysis; type: ADME, Microsome; method in brief: as §4
[12] = Metabolic stability in rat liver microsomes assessed as internal clearance at 1 uM preincubated for 10 mins followed by NADPH addition measured upto 60 mins by LC-MS/MS analysis; type: ADME, Microsome; details: read-out: CLH; method in brief: as §4

Chain of Histone deacetylase 1 (Q13547 whole entry): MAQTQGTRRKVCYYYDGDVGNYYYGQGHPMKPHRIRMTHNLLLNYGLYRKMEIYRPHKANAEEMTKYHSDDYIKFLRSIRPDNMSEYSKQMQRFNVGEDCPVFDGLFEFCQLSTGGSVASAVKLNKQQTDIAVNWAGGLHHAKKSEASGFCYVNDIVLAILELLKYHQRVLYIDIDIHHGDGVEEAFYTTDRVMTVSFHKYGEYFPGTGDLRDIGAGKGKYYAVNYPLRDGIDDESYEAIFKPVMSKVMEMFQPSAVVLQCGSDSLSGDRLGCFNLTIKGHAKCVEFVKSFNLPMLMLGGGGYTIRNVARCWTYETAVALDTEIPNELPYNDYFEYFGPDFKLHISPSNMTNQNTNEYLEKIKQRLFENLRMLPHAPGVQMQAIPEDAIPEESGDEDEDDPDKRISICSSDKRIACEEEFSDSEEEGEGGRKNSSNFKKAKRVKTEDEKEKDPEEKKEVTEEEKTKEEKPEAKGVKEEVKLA

IC50 (Histone deacetylase 1; read-out: IC50): 65.6 nM | IC50 (HL-60): 450 nM | IC50 (K562): 286 nM | IC50 (HCT-116): 483 nM | IC50 (MCF7): 20100 nM
SMILES: Nc1ccccc1NC(=O)c1ccc(CNC(=O)/C=C2\NC(=O)c3ccccc32)cc1

IC50 (Histone deacetylase 1; read-out: IC50): 57.9 nM
SMILES: O=C(/C=C1\NC(=O)c2ccccc21)NCCCCCC(=O)NO

IC50 (Histone deacetylase 1; read-out: IC50): 872 nM
SMILES: Nc1ccccc1NC(=O)CCCCCNC(=O)/C=C1\NC(=O)c2ccccc21

IC50 (Histone deacetylase 1; read-out: IC50): 1600 nM
SMILES: Nc1cc(F)ccc1NC(=O)CCCCCCNC(=O)/C=C1\NC(=O)c2ccccc21

IC50 (Histone deacetylase 1; read-out: IC50): 320 nM
SMILES: Nc1ccccc1NC(=O)CCCCCCNC(=O)/C=C1\NC(=O)c2ccccc21

IC50 (Histone deacetylase 1; read-out: IC50): 758 nM
SMILES: Nc1ccccc1NC(=O)c1ccc(CNC(=O)/C=C2\NC(=O)c3ncccc32)cc1

IC50 (Histone deacetylase 1; read-out: IC50): 70.3 nM
SMILES: Nc1ccc(F)cc1NC(=O)c1ccc(CNC(=O)/C=C2\NC(=O)c3ccccc32)cc1

IC50 (Histone deacetylase 1; read-out: IC50): 6420 nM
SMILES: Nc1cc(F)ccc1NC(=O)CCCCCNC(=O)/C=C1\NC(=O)c2ccccc21

IC50 (Histone deacetylase 1; read-out: IC50): 5720 nM
SMILES: Cc1ccc(NC(=O)c2ccc(CNC(=O)/C=C3\NC(=O)c4ccccc43)cc2)c(N)c1

IC50 (Histone deacetylase 1; read-out: IC50): 489 nM
SMILES: Nc1cc(F)ccc1NC(=O)c1ccc(CNC(=O)/C=C2\NC(=O)c3cc(Cl)c(Cl)cc32)cc1

IC50 (Histone deacetylase 1; read-out: IC50): 167 nM
SMILES: Nc1cc(F)ccc1NC(=O)c1ccc(CNC(=O)/C=C2\NC(=O)c3ccc(F)cc32)cc1

IC50 (Histone deacetylase 1; read-out: IC50): 466 nM
SMILES: Nc1cc(Cl)ccc1NC(=O)c1ccc(CNC(=O)/C=C2\NC(=O)c3ccccc32)cc1

IC50 (Histone deacetylase 1; read-out: IC50): 8360 nM
SMILES: Nc1cc(F)ccc1NC(=O)c1ccc(CNC(=O)/C=C2\NC(=O)c3ncccc32)cc1

IC50 (Histone deacetylase 1): Not Active
SMILES: Nc1cc(F)ccc1NC(=O)c1ccc(CNC(=O)/C=C2\NC(=O)c3cccnc32)cc1

IC50 (Histone deacetylase 1; read-out: IC50): 491 nM
SMILES: Nc1cc(F)ccc1NC(=O)c1ccc(CNC(=O)/C=C2\NC(=O)c3ccc(C(F)(F)F)cc32)cc1

inhibition [1]: inactive | inhibition [2]: inactive | inhibition [3]: inactive | inhibition [4]: inactive | inhibition [5]: inactive | IC50 [6]: 235 nM | IC50 (Histone deacetylase 11): 760 nM | IC50 (HL-60): 1970 nM | IC50 (K562): 747 nM | IC50 (HCT-116): 1090 nM | IC50 (MCF7): 29100 nM | microsomal CLint at 1 µM [7]: 4.98 µL/min/mg | half-life at 1 µM [8]: 4.6 h | half-life at 1 µM [9]: 5.03 h | microsomal CLint at 1 µM [10]: 5.76 µL/min/mg | half-life at 1 µM [11]: 3.17 h | microsomal CLint at 1 µM [12]: 10.3 µL/min/mg
SMILES: Nc1cc(F)ccc1NC(=O)c1ccc(CNC(=O)/C=C/c2cccnc2)cc1 [TUCIDINOSTAT]

IC50 (Histone deacetylase 1; read-out: IC50): 96.8 nM
SMILES: COc1ccc2c(c1)/C(=C/C(=O)NCc1ccc(C(=O)Nc3ccc(F)cc3N)cc1)NC2=O

Reference: ChEMBL document CHEMBL4387704, “Design, synthesis and biological evaluation of novel isoindolinone derivatives as potent histone deacetylase inhibitors” (Eur J Med Chem, 2019)
